ChEMBL document CHEMBL3352010, “Synthesis and Pharmacology of a Novel κ Opioid Receptor (KOR) Agonist with a 1,3,5-Trioxazatriquinane Skeleton” (ACS Med Chem Lett, 2014)
pEC50, pKi: −log10 of the molar value.

Legend:
Mus musculus = experiment: Analgesic activity in sc dosed mouse assessed as inhibition of acetic acid-induced writhing response treated 15 mins before acetic acid challenge measured after 10 mins; assay type: functional
In short: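 Test agent given s.c. to mice; 15 min later, 0.6% acetic acid i.p. at 10 mL/kg. After a 10 min delay, abdominal constrictions were counted over the next 10 min. 8 mice per group; group means ± SEM; ED50 taken from the dose-response. Statistics by one-way ANOVA with Bonferroni test versus vehicle.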

[1] = target: Kappa-type opioid receptor (Cavia porcellus, UniProt P41144); experiment: Displacement of [3H]U69593 from kappa opioid receptor in guinea pig cerebellum
Chain of Kappa-type opioid receptor (Cavia porcellus, UniProt P41144) (P41144 whole entry): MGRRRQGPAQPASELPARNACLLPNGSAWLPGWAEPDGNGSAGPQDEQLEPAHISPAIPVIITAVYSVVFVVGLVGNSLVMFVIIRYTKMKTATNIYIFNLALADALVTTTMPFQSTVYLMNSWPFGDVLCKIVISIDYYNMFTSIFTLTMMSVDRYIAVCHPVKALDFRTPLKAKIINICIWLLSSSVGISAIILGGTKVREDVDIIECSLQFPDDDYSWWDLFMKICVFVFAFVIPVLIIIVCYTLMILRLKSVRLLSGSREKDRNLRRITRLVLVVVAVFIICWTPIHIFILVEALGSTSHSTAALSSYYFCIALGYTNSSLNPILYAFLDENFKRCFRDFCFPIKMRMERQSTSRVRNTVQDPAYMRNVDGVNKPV

[2] = target: T1, Delta-type opioid receptor (Homo sapiens, UniProt P41143); experiment: Agonist activity at human delta opioid receptor expressed in CHO cells assessed as stimulation of [35S]-GTPgammaS binding; assay type: functional, cell-based
T1 sequence (P41143 whole entry): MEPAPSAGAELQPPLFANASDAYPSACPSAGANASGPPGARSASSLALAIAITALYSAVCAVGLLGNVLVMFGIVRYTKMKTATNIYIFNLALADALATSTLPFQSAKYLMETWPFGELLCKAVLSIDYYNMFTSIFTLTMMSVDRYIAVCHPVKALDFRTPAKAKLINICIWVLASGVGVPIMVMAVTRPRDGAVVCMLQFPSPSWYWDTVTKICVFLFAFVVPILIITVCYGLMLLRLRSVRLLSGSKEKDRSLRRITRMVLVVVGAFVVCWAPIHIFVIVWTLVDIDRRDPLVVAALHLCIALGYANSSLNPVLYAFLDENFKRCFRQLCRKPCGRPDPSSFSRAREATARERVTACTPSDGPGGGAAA

[3] = target: T2, Kappa-type opioid receptor (Homo sapiens, UniProt P41145); experiment: Agonist activity at human kappa opioid receptor expressed in CHO cells assessed as stimulation of [35S]-GTPgammaS binding; assay type: functional, cell-based
T2 sequence (P41145 whole entry): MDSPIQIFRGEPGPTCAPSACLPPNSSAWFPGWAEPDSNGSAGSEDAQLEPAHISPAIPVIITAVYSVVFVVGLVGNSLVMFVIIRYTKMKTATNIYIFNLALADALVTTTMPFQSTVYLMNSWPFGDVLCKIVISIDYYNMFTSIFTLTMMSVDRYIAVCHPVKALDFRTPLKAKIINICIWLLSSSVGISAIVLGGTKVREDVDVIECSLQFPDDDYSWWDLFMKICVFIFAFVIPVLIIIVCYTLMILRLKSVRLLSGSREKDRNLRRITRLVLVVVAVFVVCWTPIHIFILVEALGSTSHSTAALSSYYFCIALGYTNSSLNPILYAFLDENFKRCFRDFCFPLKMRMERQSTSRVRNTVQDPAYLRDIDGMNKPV

[4] = target: Delta-type opioid receptor (Mus musculus, UniProt P32300); experiment: Displacement of [3H]DPDPE from delta opioid receptor in mouse whole brain without cerebellum
Chain of Delta-type opioid receptor (Mus musculus, UniProt P32300) (P32300 whole entry): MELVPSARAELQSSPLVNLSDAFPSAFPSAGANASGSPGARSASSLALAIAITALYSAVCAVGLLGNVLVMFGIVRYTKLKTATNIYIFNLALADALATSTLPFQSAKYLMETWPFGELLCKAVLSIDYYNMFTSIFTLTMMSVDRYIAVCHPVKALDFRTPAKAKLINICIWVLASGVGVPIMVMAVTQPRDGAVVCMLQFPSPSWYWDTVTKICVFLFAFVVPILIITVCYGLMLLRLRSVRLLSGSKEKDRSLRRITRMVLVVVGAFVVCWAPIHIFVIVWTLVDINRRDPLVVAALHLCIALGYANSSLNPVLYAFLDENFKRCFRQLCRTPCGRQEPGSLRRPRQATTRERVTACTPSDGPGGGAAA

Mu-type opioid receptor = Mu-type opioid receptor (Mus musculus, UniProt P42866); experiment: Displacement of [3H]DAMGO from mu opioid receptor in mouse whole brain without cerebellum
Chain of Mu-type opioid receptor (P42866 whole entry): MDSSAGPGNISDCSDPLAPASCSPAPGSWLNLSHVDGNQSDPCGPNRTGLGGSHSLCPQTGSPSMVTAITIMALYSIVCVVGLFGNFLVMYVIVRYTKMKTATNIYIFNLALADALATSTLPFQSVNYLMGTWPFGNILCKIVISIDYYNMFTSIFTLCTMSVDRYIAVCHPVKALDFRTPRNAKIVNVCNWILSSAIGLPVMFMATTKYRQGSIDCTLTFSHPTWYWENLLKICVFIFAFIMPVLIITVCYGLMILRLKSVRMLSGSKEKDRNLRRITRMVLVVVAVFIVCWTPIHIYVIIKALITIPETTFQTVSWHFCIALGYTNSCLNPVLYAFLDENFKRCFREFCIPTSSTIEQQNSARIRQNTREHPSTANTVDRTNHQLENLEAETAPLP

[5] = target: T2, Kappa-type opioid receptor; experiment: Agonist activity at human kappa opioid receptor expressed in CHO cells assessed as stimulation of [35S]-GTPgammaS binding relative to U69593; assay type: functional, cell-based
[6] = target: T1, Delta-type opioid receptor; experiment: Agonist activity at human delta opioid receptor expressed in CHO cells assessed as stimulation of [35S]-GTPgammaS binding relative to DPDPE; assay type: functional, cell-based

Row | SMILES | pKi [1] | pKi [4] | pKi (Mu-type opioid receptor) | further results
1 | C[C@@]1(c2cccc(O)c2)O[C@H]2CO[C@@H]3N2[C@H]1O[C@]3(C)c1cccc(O)c1 [listing 1 of 2 here] | 8.33 | < 6.00 | < 6.00 | ED50 (Mus musculus): 3.5 mg/kg; pEC50 [2]: 7.08; pEC50 [3]: 7.30
2 | CC1(c2cccc(O)c2)OC2COC3N2C1OC3(C)c1cccc(O)c1 (stereo not given) | < 6.00 | 6.19 | 6.53 | –
3 | C[C@@]1(c2cccc(O)c2)O[C@H]2CO[C@@H]3N2[C@H]1O[C@]3(C)c1cccc(O)c1 [listing 2 of 2 here] | – | – | – | Activity (Mus musculus): Dose-dependent effect; Emax [5]: 96.8%; Emax [6]: 23.4%
4 | C[C@@]1(c2cccc(O)c2)O[C@@H]2N3[C@H]1O[C@@](C)(c1cccc(O)c1)[C@@H]3O[C@@]2(C)c1cccc(O)c1 (relative stereo) | < 6.00 | < 6.00 | < 6.00 | –
5 | C[C@@]1(c2cccc(O)c2)O[C@@H]2N3[C@H]1O[C@](C)(c1cccc(O)c1)[C@@H]3O[C@@]2(C)c1cccc(O)c1 (relative stereo) | 6.18 | < 6.00 | 6.19 | –
6 | C[C@@]1(c2cccc(O)c2)O[C@@H]2N3[C@H]1O[C@](C)(c1cccc(O)c1)[C@@H]3O[C@]2(C)c1cccc(O)c1 (relative stereo) | < 6.00 | < 6.00 | 6.03 | –
7 | C[C@@]1(c2cccc(O)c2)O[C@H]2CO[C@@H]3N2[C@H]1O[C@@]3(C)c1cccc(O)c1 (relative stereo) | 6.10 | < 6.00 | 6.13 | –
8 | C[C@@]1(c2cccc(O)c2)O[C@@H]2N3[C@H](CO[C@H]31)O[C@]2(C)c1cccc(O)c1 (relative stereo) | < 6.00 | < 6.00 | < 6.00 | –
9 | C[C@@]1(c2cccc(O)c2)O[C@H]2CO[C@@H]3N2[C@H]1O[C@]3(C)c1cccc(O)c1 (relative stereo) [listing 1 of 2 here] | 8.22 | < 6.00 | < 6.00 | pEC50 [3]: 7.01
10 | C[C@]1(c2cccc(O)c2)O[C@H]2CO[C@@H]3N2[C@H]1O[C@]3(C)c1cccc(O)c1 (relative stereo) | < 6.00 | < 6.00 | < 6.00 | –
11 | C[C@@]1(c2cccc(O)c2)O[C@H]2CO[C@H]3CO[C@@H]1N32 (relative stereo) | < 6.00 | < 6.00 | < 6.00 | –
12 | C[C@]1(c2cccc(O)c2)O[C@H]2CO[C@H]3CO[C@@H]1N32 (relative stereo) | < 6.00 | < 6.00 | < 6.00 | –
13 | COc1cccc([C@]2(C)O[C@H]3CO[C@@H]4N3[C@H]2O[C@]4(C)c2cccc(OC)c2)c1 (relative stereo) | < 6.00 | < 6.00 | < 6.00 | –
14 | COc1cccc([C@@]2(C)O[C@@H]3N4[C@H](CO[C@H]42)O[C@@]3(C)c2cccc(O)c2)c1 (relative stereo) | 7.28 | < 6.00 | < 6.00 | –
15 | COc1cccc([C@]2(C)O[C@H]3CO[C@@H]4N3[C@H]2O[C@]4(C)c2cccc(O)c2)c1 (relative stereo) | < 6.00 | < 6.00 | < 6.00 | –
16 | C[C@@]1(c2cccc(O)c2)O[C@H]2CO[C@@H]3N2[C@H]1O[C@]3(C)c1cccc(O)c1 (relative stereo) [listing 2 of 2 here] | – | – | – | Emax [5]: 98.2%
